Data reported in ChEMBL document CHEMBL1137728, “Synthesis of novel thiazolone-based compounds containing pyrazoline moiety and evaluation of their anticancer activity” (2009).

Tests used:
Type in all cases: functional
LOX IMVI = assay: Growth inhibition of human LOXIMVI cells after 48 hrs by SRB assay; conditions: for TGI: read-out: pTGI (converted)
Summary of the method: (§1)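 NCI five-dose screen across about 60 human tumour cell lines, at 10-fold dilutions from 10^-4 to 10^-8 M with 48 h continuous exposure, read by SRB. Percent growth used time-zero, untreated control and treated absorbances. GI50 was the concentration giving 50% lower net protein increase than controls. Values beyond the tested range were reported as more or less than the maximum or minimum concentration.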

[1] = Anticancer activity against human NCI60 cells assessed as cell growth at 10 uM after 48 hrs by SRB assay; conditions: NCI60, 48 h, read-out: Activity
Summary of the method: (§2)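 US NCI one-dose screen across about 60 human tumour cell lines. A single concentration of 10^-5 M was applied with 48 h continuous exposure. The end point was sulforhodamine B protein staining, read spectrophotometrically. Results are given as percent growth of treated cells relative to untreated controls.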

HL-60(TB) = assay: Anticancer activity against human HL-60(TB) cells assessed as cell growth at 10 uM after 48 hrs by SRB assay; conditions: HL-60, 48 h, read-out: Activity
Summary of the method: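 Single-dose NCI-60 screen: 10^-5 M added to culture, 48 h incubation; endpoint by sulforhodamine B protein staining read spectrophotometrically; reported as percent growth of treated cells versus untreated control cells.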

SR = assay: Anticancer activity against human SR cells assessed as cell growth at 10 uM after 48 hrs by SRB assay; conditions: read-out: Activity; summary of the method: as §2
HCT-15 = assay: Growth inhibition of human HCT15 cells after 48 hrs by SRB assay; conditions: HCT-15, 48 h; summary of the method: as §1
HT-29 = assay: Growth inhibition of human HT-29 cells after 48 hrs by SRB assay; conditions: HT-29, 48 h; summary of the method: as §1
KM12 = assay: Growth inhibition of human KM12 cells after 48 hrs by SRB assay; conditions: KM12, 48 h; summary of the method: as §1
SF-268 = assay: Growth inhibition of human SF268 cells after 48 hrs by SRB assay; conditions: SF-268, 48 h; summary of the method: as §1
SNB-19 = assay: Growth inhibition of human SNB19 cells after 48 hrs by SRB assay; conditions: SNB-19, 48 h; summary of the method: as §1
SNB-75 = assay: Growth inhibition of human SNB75 cells after 48 hrs by SRB assay; conditions: SNB-75, 48 h; summary of the method: as §1
U-251 = assay: Growth inhibition of human U251 cells after 48 hrs by SRB assay; conditions: U-251, 48 h; summary of the method: as §1
Malme-3M = assay: Growth inhibition of human MALME-3M cells after 48 hrs by SRB assay; summary of the method: as §1
SK-MEL-5 = assay: Growth inhibition of human SK-MEL-5 cells after 48 hrs by SRB assay; conditions: SK-MEL-5, 48 h; summary of the method: as §1
IGROV-1 = assay: Growth inhibition of human IGROV1 cells after 48 hrs by SRB assay; conditions: IGROV-1, 48 h; summary of the method: as §1
OVCAR-3 = assay: Growth inhibition of human OVCAR-3 cells after 48 hrs by SRB assay; conditions: OVCAR-3, 48 h; summary of the method: as §1
ACHN = assay: Growth inhibition of human ACHN cells after 48 hrs by SRB assay; summary of the method: as §1
CAKI-1 = assay: Growth inhibition of human Caki1 cells after 48 hrs by SRB assay; conditions: CAKI-1, 48 h; summary of the method: as §1
SN12C = assay: Growth inhibition of human SN12C cells after 48 hrs by SRB assay; summary of the method: as §1
TK-10 = assay: Growth inhibition of human TK10 cells after 48 hrs by SRB assay; conditions: TK-10, 48 h; summary of the method: as §1
UO-31 = assay: Growth inhibition of human UO31 cells after 48 hrs by SRB assay; conditions: UO-31, 48 h; summary of the method: as §1
DU-145 [2] = assay: Growth inhibition of human DU145 cells after 48 hrs by SRB assay; conditions: DU-145, 48 h; summary of the method: as §1
MCF7 = assay: Growth inhibition of human MCF7 cells after 48 hrs by SRB assay; conditions: MCF7, 48 h; summary of the method: as §1
MDA-MB-231 = assay: Growth inhibition of human MDA-MB-231 cells after 48 hrs by SRB assay; conditions: MDA-MB-231, 48 h; summary of the method: as §1
[3] = Growth inhibition of human Hs 578T cells after 48 hrs by SRB assay; summary of the method: as §1
MDA-MB-435 = assay: Growth inhibition of human MDA-MB-435 cells after 48 hrs by SRB assay; conditions: MDA-MB-435, 48 h; summary of the method: as §1
T47D = assay: Growth inhibition of human T47D cells after 48 hrs by SRB assay; summary of the method: as §1
DU-145 [4] = assay: Anticancer activity against human DU145 cells assessed as cell growth at 10 uM after 48 hrs by SRB assay; conditions: DU-145, 48 h, read-out: Activity; summary of the method: as §2
CCRF-CEM = assay: Growth inhibition of human CCRF-CEM cells after 48 hrs by SRB assay; summary of the method: as §1
MOLT-4 = assay: Growth inhibition of human MOLT4 cells after 48 hrs by SRB assay; conditions: MOLT-4, 48 h; summary of the method: as §1
[5] = Growth inhibition of human […] cells after 48 hrs by SRB assay; summary of the method: as §1
HOP-62 = assay: Growth inhibition of human HOP62 cells after 48 hrs by SRB assay; conditions: HOP-62, 48 h; summary of the method: as §1
NCI-H460 = assay: Growth inhibition of human NCI-H460 cells after 48 hrs by SRB assay; conditions: NCI-H460, 48 h, read-out: pTGI (converted); summary of the method: as §1
HCT-116 = assay: Growth inhibition of human HCT116 cells after 48 hrs by SRB assay; conditions: HCT-116, 48 h; summary of the method: as §1

Molecule O=C1N=C(N2N=C(c3ccccc3)CC2c2ccccc2O)/C(=C/c2ccc(Cl)cc2)S1 (centres undefined) has a GI50 (LOX IMVI) of 1.86 µM and a TGI (LOX IMVI) of 3.55 µM.

For O=C1N=C(N2N=C(c3ccccc3)CC2c2ccccc2O)S/C1=C\c1cccc(Br)c1 (centres undefined), the growth at 10 µM [1] was 88.6% and the growth at 10 µM (HL-60(TB)) was -54%.

Molecule O=C1N=C(N2N=C(c3ccccc3)CC2c2ccccc2O)S/C1=C\c1ccccc1Cl (centres undefined) has a growth at 10 µM [1] of 102% and a growth at 10 µM (SR) of 45.6%.

For COc1cc(/C=C2/SC(N3N=C(c4ccccc4)CC3c3ccccc3O)=NC2=O)cc(OC)c1O (centres undefined), the GI50 (HCT-15) was 1.23 µM, the TGI (HCT-15; read-out: pTGI (converted)) was 2.69 µM and the GI50 (HT-29) was 0.427 µM. It also gave a TGI (HT-29; read-out: pTGI (converted)) of 2.82 µM, a GI50 (KM12) of 1.82 µM and a TGI (KM12; read-out: pTGI (converted)) of 3.63 µM. It also gave a GI50 (SF-268) of 1.86 µM, a TGI (SF-268; read-out: pTGI (converted)) of 4.47 µM and a GI50 (SNB-19) of 1.78 µM. For the same molecule, the TGI (SNB-19; read-out: pTGI (converted)) was 3.72 µM, the GI50 (SNB-75) was 1.74 µM and the TGI (SNB-75; read-out: pTGI (converted)) was 4.27 µM. For the same molecule, the GI50 (U-251) was 1.51 µM, the TGI (U-251; read-out: pTGI (converted)) was 2.82 µM and the GI50 (LOX IMVI) was 1.55 µM. The TGI (LOX IMVI) was 2.95 µM, the GI50 (Malme-3M) was 2 µM and the TGI (Malme-3M; read-out: pTGI (converted)) was 4.9 µM. For the same molecule, the GI50 (SK-MEL-5) was 1.91 µM, the TGI (SK-MEL-5; read-out: pTGI (converted)) was 10.5 µM and the GI50 (IGROV-1) was 1.58 µM. It also gave a TGI (IGROV-1; read-out: pTGI (converted)) of 2.88 µM, a GI50 (OVCAR-3) of 1.41 µM and a TGI (OVCAR-3; read-out: pTGI (converted)) of 2.82 µM. The GI50 (ACHN) was 1.17 µM, the TGI (ACHN; read-out: pTGI (converted)) was 10.2 µM and the GI50 (CAKI-1) was 1.02 µM. It also gave a TGI (CAKI-1; read-out: pTGI (converted)) of 3.24 µM, a GI50 (SN12C) of 1.58 µM and a TGI (SN12C; read-out: pTGI (converted)) of 4.9 µM. For the same molecule, the GI50 (TK-10) was 1.78 µM, the TGI (TK-10; read-out: pTGI (converted)) was 3.98 µM and the GI50 (UO-31) was 1.91 µM. The TGI (UO-31; read-out: pTGI (converted)) was 4.27 µM, the GI50 (DU-145 [2]) was 1.55 µM and the TGI (DU-145 [2]; read-out: pTGI (converted)) was 3.09 µM. For the same molecule, the GI50 (MCF7) was 1.95 µM, the TGI (MCF7; read-out: pTGI (converted)) was 4.9 µM and the GI50 (MDA-MB-231) was 1.45 µM. It also gave a TGI (MDA-MB-231; read-out: pTGI (converted)) of 3.02 µM, a GI50 [3] of 1.38 µM and a TGI ([3]; read-out: pTGI (converted)) of 3.72 µM. For the same molecule, the GI50 (MDA-MB-435) was 1.82 µM, the TGI (MDA-MB-435; read-out: pTGI (converted)) was 3.63 µM and the GI50 (T47D) was 1.78 µM. It also gave a TGI (T47D; read-out: pTGI (converted)) of 3.98 µM, a growth at 10 µM [1] of 42.6% and a growth at 10 µM (DU-145 [4]) of -57%. It also gave a GI50 (CCRF-CEM) of 2 µM, a TGI (CCRF-CEM; read-out: pTGI (converted)) of 5.62 µM and a GI50 (MOLT-4) of 1.7 µM. The GI50 [5] was 1.7 µM, the TGI ([5]; read-out: pTGI (converted)) was 6.92 µM and the GI50 (HOP-62) was 0.759 µM. It also gave a TGI (HOP-62; read-out: pTGI (converted)) of 15.5 µM, a TGI (NCI-H460) of 3.31 µM and a GI50 (HCT-116) of 1.55 µM. The TGI (HCT-116; read-out: pTGI (converted)) was 2.95 µM.
